# Test results reported in publication PMC8179362 (Chemical Science, 2021).
# Target: NDM-1 (Klebsiella pneumoniae, UniProt C7C422)
# Assay: Imipenem hydrolysis by purified NDM-1, competitive inhibition model
# Format: biochemical
# Conditions: not given
# Chain of NDM-1 (C7C422 29-270, looked up, species assumed): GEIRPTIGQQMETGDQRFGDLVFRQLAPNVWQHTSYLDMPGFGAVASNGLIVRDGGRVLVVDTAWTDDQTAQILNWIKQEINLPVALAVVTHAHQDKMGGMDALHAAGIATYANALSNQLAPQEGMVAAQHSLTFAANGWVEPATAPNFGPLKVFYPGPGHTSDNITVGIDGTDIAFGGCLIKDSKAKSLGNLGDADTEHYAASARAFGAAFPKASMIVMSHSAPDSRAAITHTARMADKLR
row,Structure (SMILES),Ki [µM]
1,"CCOC(=O)[C@]1(CS)N[C@H](C(=O)O)C(C)(C)S1 [L-anti-1b, (2S,4R)-2-(Ethoxycarbonyl)-2-(mercaptomethyl)-5,5-dimethylthiazolidine-4-carboxylic acid]",0.44 ± 0.06
2,"CCOC(=O)[C@@]1(CS)N[C@H](C(=O)O)C(C)(C)S1 [L-syn-1b, (2R,4R)-2-(Ethoxycarbonyl)-2-(mercaptomethyl)-5,5-dimethylthiazolidine-4-carboxylic acid]",8 ± 1

# Same assay, conditions: ratio of Ki values
Structure (SMILES),Fold more active against NDM-1 than its enantiomer [fold],Fold more potent NDM-1 inhibitor than L-BTZ-1 [fold]
"CCOC(=O)[C@]1(CS)N[C@@H](C(=O)O)C(C)(C)S1 [D-syn-1b, (2S,4S)-2-(Ethoxycarbonyl)-2-(mercaptomethyl)-5,5-dimethylthiazolidine-4-carboxylic acid]",13,12
"CCOC(=O)[C@]1(CS)N[C@H](C(=O)O)C(C)(C)S1 [L-anti-1b, (2S,4R)-2-(Ethoxycarbonyl)-2-(mercaptomethyl)-5,5-dimethylthiazolidine-4-carboxylic acid]",7,12

# Target: E. coli cells expressing NDM-1 (Klebsiella pneumoniae, UniProt C7C422)
# Assay: not given
# Format: cell-based
# Conditions: not given
# Chain of E. coli cells expressing NDM-1 (C7C422 29-270, looked up): as the sequence (C7C422 29-270, looked up, species assumed) above
row,Structure (SMILES),IC50 [µM]
1,"CCOC(=O)[C@]1(CS)N[C@H](C(=O)O)C(C)(C)S1 [L-anti-1b, (2S,4R)-2-(Ethoxycarbonyl)-2-(mercaptomethyl)-5,5-dimethylthiazolidine-4-carboxylic acid]",160 ± 10
2,"CCOC(=O)[C@@]1(CS)N[C@H](C(=O)O)C(C)(C)S1 [L-syn-1b, (2R,4R)-2-(Ethoxycarbonyl)-2-(mercaptomethyl)-5,5-dimethylthiazolidine-4-carboxylic acid]",230 ± 30

# Target: IMP-1 (Serratia marcescens, UniProt P52699)
# Assay: Imipenem hydrolysis by purified IMP-1, competitive inhibition model
# Format: biochemical
# Conditions: not given
# Chain of IMP-1 (P52699 19-246, looked up, species assumed): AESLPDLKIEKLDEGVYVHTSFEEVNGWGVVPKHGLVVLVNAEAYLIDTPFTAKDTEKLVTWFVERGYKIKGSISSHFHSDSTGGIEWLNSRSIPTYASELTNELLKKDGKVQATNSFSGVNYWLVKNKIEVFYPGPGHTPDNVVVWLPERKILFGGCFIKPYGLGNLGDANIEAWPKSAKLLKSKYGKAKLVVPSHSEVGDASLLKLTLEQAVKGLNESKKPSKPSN
row,Structure (SMILES),Ki [µM]
1,"CCOC(=O)[C@]1(CS)N[C@@H](C(=O)O)C(C)(C)S1 [D-syn-1b, (2S,4S)-2-(Ethoxycarbonyl)-2-(mercaptomethyl)-5,5-dimethylthiazolidine-4-carboxylic acid]",2 ± 0.2
2,"CCOC(=O)[C@]1(CS)N[C@H](C(=O)O)C(C)(C)S1 [L-anti-1b, (2S,4R)-2-(Ethoxycarbonyl)-2-(mercaptomethyl)-5,5-dimethylthiazolidine-4-carboxylic acid]",0.46 ± 0.05
3,"CCOC(=O)[C@@]1(CS)N[C@H](C(=O)O)C(C)(C)S1 [L-syn-1b, (2R,4R)-2-(Ethoxycarbonyl)-2-(mercaptomethyl)-5,5-dimethylthiazolidine-4-carboxylic acid]",6 ± 0.6

# System: Enterobacter spp. (42713), IMP
# Assay: Imipenem MIC, broth microdilution, clinical isolate
# Format: cell-based
# Conditions: Enterobacter spp. (42713), IMP; MMTZ at constant 100 mg/L
# Procedure, shortened: (§1)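 Clinical Enterobacterales isolates producing MBLs. Carbapenem MIC was determined for the carbapenem alone and in the presence of test compound, and the shift in MIC was assessed. Imipenem was the carbapenem for most strains. Morganellaceae strains were tested with meropenem instead, because of their intrinsic reduced susceptibility to imipenem.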
row,Structure (SMILES),MIC of imipenem (IMI) + MMTZ [µg/mL]
1,"CCOC(=O)[C@]1(CS)N[C@@H](C(=O)O)C(C)(C)S1 [D-syn-1b, (2S,4S)-2-(Ethoxycarbonyl)-2-(mercaptomethyl)-5,5-dimethylthiazolidine-4-carboxylic acid]",8
2,"CCOC(=O)[C@]1(CS)N[C@H](C(=O)O)C(C)(C)S1 [L-anti-1b, (2S,4R)-2-(Ethoxycarbonyl)-2-(mercaptomethyl)-5,5-dimethylthiazolidine-4-carboxylic acid]",8
3,"CCOC(=O)[C@@]1(CS)N[C@H](C(=O)O)C(C)(C)S1 [L-syn-1b, (2R,4R)-2-(Ethoxycarbonyl)-2-(mercaptomethyl)-5,5-dimethylthiazolidine-4-carboxylic acid]",16

# Same assay, conditions: Enterobacter, read-out: MIC of imipenem (IMI) alone
row,Structure (SMILES),MIC [µg/mL]
1,"C[C@@H](O)[C@H]1C(=O)N2C(C(=O)O)=C(SCCN=CN)C[C@H]12 [IMI, imipenem, reference compound]",16

# System: K. pneumoniae (LC 82), IMP-13
# Assay: as above
# Format: cell-based
# Conditions: MMTZ at constant 100 mg/L
# Procedure, shortened: as §1
row,Structure (SMILES),MIC of imipenem (IMI) + MMTZ [µg/mL]
1,"CCOC(=O)[C@@]1(CS)N[C@H](C(=O)O)C(C)(C)S1 [L-syn-1b, (2R,4R)-2-(Ethoxycarbonyl)-2-(mercaptomethyl)-5,5-dimethylthiazolidine-4-carboxylic acid]",1

# System: K. pneumoniae (6907), VIM-2
# Assay: as above
# Format: cell-based
# Conditions: MMTZ at constant 100 mg/L
# Procedure, shortened: as §1
row,Structure (SMILES),MIC of imipenem (IMI) + MMTZ [µg/mL]
1,"CCOC(=O)[C@]1(CS)N[C@@H](C(=O)O)C(C)(C)S1 [D-syn-1b, (2S,4S)-2-(Ethoxycarbonyl)-2-(mercaptomethyl)-5,5-dimethylthiazolidine-4-carboxylic acid]",4
2,"CCOC(=O)[C@]1(CS)N[C@H](C(=O)O)C(C)(C)S1 [L-anti-1b, (2S,4R)-2-(Ethoxycarbonyl)-2-(mercaptomethyl)-5,5-dimethylthiazolidine-4-carboxylic acid]",1
3,"CCOC(=O)[C@@]1(CS)N[C@H](C(=O)O)C(C)(C)S1 [L-syn-1b, (2R,4R)-2-(Ethoxycarbonyl)-2-(mercaptomethyl)-5,5-dimethylthiazolidine-4-carboxylic acid]",4

# Target: VIM-2 (Escherichia coli, UniProt Q5U7L7)
# Assay: Imipenem hydrolysis by purified VIM-2, competitive inhibition model
# Format: biochemical
# Conditions: not given
row,Structure (SMILES),Ki [µM]
1,"CCOC(=O)[C@]1(CS)N[C@@H](C(=O)O)C(C)(C)S1 [D-syn-1b, (2S,4S)-2-(Ethoxycarbonyl)-2-(mercaptomethyl)-5,5-dimethylthiazolidine-4-carboxylic acid]",1.9 ± 0.1
2,"CCOC(=O)[C@]1(CS)N[C@H](C(=O)O)C(C)(C)S1 [L-anti-1b, (2S,4R)-2-(Ethoxycarbonyl)-2-(mercaptomethyl)-5,5-dimethylthiazolidine-4-carboxylic acid]",0.75 ± 0.09
3,"CCOC(=O)[C@@]1(CS)N[C@H](C(=O)O)C(C)(C)S1 [L-syn-1b, (2R,4R)-2-(Ethoxycarbonyl)-2-(mercaptomethyl)-5,5-dimethylthiazolidine-4-carboxylic acid]",3.6 ± 0.4

# System: P. mirabilis (UNC KPC 170), IMP
# Assay: Carbapenem
# Format: cell-based
# Conditions: tested using meropenem (footnote a)
# Procedure, shortened: as §1
row,Structure (SMILES),MIC of carbapenem alone (column IMI) [µg/mL]
1,"C[C@@H](O)[C@H]1C(=O)N2C(C(=O)O)=C(SCCN=CN)C[C@H]12 [IMI, imipenem, reference compound]",16

# System: K. aerogenes (6915), VIM-2
# Assay: Imipenem MIC, broth microdilution, clinical isolate
# Format: cell-based
# Conditions: MMTZ at constant 100 mg/L
# Procedure, shortened: as §1
row,Structure (SMILES),MIC of imipenem (IMI) + MMTZ [µg/mL]
1,"CCOC(=O)[C@]1(CS)N[C@@H](C(=O)O)C(C)(C)S1 [D-syn-1b, (2S,4S)-2-(Ethoxycarbonyl)-2-(mercaptomethyl)-5,5-dimethylthiazolidine-4-carboxylic acid]",4
2,"CCOC(=O)[C@]1(CS)N[C@H](C(=O)O)C(C)(C)S1 [L-anti-1b, (2S,4R)-2-(Ethoxycarbonyl)-2-(mercaptomethyl)-5,5-dimethylthiazolidine-4-carboxylic acid]",2
3,"CCOC(=O)[C@@]1(CS)N[C@H](C(=O)O)C(C)(C)S1 [L-syn-1b, (2R,4R)-2-(Ethoxycarbonyl)-2-(mercaptomethyl)-5,5-dimethylthiazolidine-4-carboxylic acid]",4

# System: K. pneumoniae (5639), VIM-24
# Assay: as above
# Format: cell-based
# Conditions: MMTZ at constant 100 mg/L
# Procedure, shortened: as §1
row,Structure (SMILES),MIC of imipenem (IMI) + MMTZ [µg/mL]
1,"CCOC(=O)[C@]1(CS)N[C@@H](C(=O)O)C(C)(C)S1 [D-syn-1b, (2S,4S)-2-(Ethoxycarbonyl)-2-(mercaptomethyl)-5,5-dimethylthiazolidine-4-carboxylic acid]",8
2,"CCOC(=O)[C@]1(CS)N[C@H](C(=O)O)C(C)(C)S1 [L-anti-1b, (2S,4R)-2-(Ethoxycarbonyl)-2-(mercaptomethyl)-5,5-dimethylthiazolidine-4-carboxylic acid]",4
3,"CCOC(=O)[C@@]1(CS)N[C@H](C(=O)O)C(C)(C)S1 [L-syn-1b, (2R,4R)-2-(Ethoxycarbonyl)-2-(mercaptomethyl)-5,5-dimethylthiazolidine-4-carboxylic acid]",8

# System: K. pneumoniae (1.37), NDM
# Assay: as above
# Format: cell-based
# Conditions: MMTZ at constant 100 mg/L
# Procedure, shortened: as §1
row,Structure (SMILES),MIC of imipenem (IMI) + MMTZ [µg/mL]
1,"CCOC(=O)[C@]1(CS)N[C@@H](C(=O)O)C(C)(C)S1 [D-syn-1b, (2S,4S)-2-(Ethoxycarbonyl)-2-(mercaptomethyl)-5,5-dimethylthiazolidine-4-carboxylic acid]",8
2,"CCOC(=O)[C@]1(CS)N[C@H](C(=O)O)C(C)(C)S1 [L-anti-1b, (2S,4R)-2-(Ethoxycarbonyl)-2-(mercaptomethyl)-5,5-dimethylthiazolidine-4-carboxylic acid]",8

# System: E. coli (8.68), NDM-1
# Assay: as above
# Format: cell-based
# Conditions: E. coli (8.68), NDM-1; MMTZ at constant 100 mg/L
# Procedure, shortened: as §1
row,Structure (SMILES),MIC of imipenem (IMI) + MMTZ [µg/mL]
1,"CCOC(=O)[C@]1(CS)N[C@@H](C(=O)O)C(C)(C)S1 [D-syn-1b, (2S,4S)-2-(Ethoxycarbonyl)-2-(mercaptomethyl)-5,5-dimethylthiazolidine-4-carboxylic acid]",32
2,"CCOC(=O)[C@]1(CS)N[C@H](C(=O)O)C(C)(C)S1 [L-anti-1b, (2S,4R)-2-(Ethoxycarbonyl)-2-(mercaptomethyl)-5,5-dimethylthiazolidine-4-carboxylic acid]",16
3,"CCOC(=O)[C@@]1(CS)N[C@H](C(=O)O)C(C)(C)S1 [L-syn-1b, (2R,4R)-2-(Ethoxycarbonyl)-2-(mercaptomethyl)-5,5-dimethylthiazolidine-4-carboxylic acid]",32

# Same assay, conditions: Escherichia coli, read-out: MIC of imipenem (IMI) alone
row,Structure (SMILES),MIC [µg/mL]
1,"C[C@@H](O)[C@H]1C(=O)N2C(C(=O)O)=C(SCCN=CN)C[C@H]12 [IMI, imipenem, reference compound]",64
